PfG6PD inh – PfG6PD (Plasmodium falciparum) enzyme inhibition; PfGluPho enzyme, NADPH resazurin-diaphorase fluorescence; inhibition, % at 20 µM; 350,000 compounds, 0.78% hits; AID 504690;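 active means inhibition reaching at least a set limit at 20 µM in the primary screen, cut at about 59% in these data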;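 further: 0% = DMSO wells with substrate and 100% = DMSO wells lacking glucose-6-phosphate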
ATG4B inhibitor – inhibitors of human ATG4B cysteine protease. Q9Y4P1. ATG4B cleavage of LC3-PLA2, NBD-HPC fluorescence, 1 h. inhibition, % at 8.33 µM. 340,000 compounds, 0.51% hits; in the data active means inhibition above about 40%
Target sequence (Q9Y4P1 whole entry, looked up): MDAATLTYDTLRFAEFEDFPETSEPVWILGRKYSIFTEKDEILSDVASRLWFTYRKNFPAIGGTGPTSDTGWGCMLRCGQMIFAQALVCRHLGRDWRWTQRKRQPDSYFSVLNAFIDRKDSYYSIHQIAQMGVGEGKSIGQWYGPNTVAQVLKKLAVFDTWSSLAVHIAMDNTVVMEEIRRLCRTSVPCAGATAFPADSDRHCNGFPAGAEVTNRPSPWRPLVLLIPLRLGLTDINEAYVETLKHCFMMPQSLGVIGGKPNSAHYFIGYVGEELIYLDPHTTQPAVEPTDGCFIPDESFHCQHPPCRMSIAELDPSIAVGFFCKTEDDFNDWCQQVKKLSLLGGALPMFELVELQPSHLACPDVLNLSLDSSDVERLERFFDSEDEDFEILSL
T cell HTS – T cell immune modulators affecting CD8 T cell-vesicle binding; 2C CD8+ T cell-vesicle binding, flow cytometry; hits give low values; response (vesicle binding), % at 7 µM; 330,000 compounds, 0.068% hits;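 active means response, share of CD8 T cells binding vesicles, and their 90th percentile fluorescence all below set limits, cut at about 80% in these data, passing the limit was not always enough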;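 further: values below 100% mean blocked vesicle binding to the CD8+ T cells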
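Material: murine 2C transgenic CD8+ T lymphocytes / Also added: QL9-peptide-loaded Drosophila micro-vesicles bearing Ld, ICAM-1 and B7-1 / Schedule: binding step 1.5 h, 37 °C, antibody labelling 20 min, ice / Signal: flow cytometry, PE anti-B7-1 (FL2) versus Alexa647 anti-CD8 (FL8), PFA-fixed / Evaluation: percent CD8+ FL2 mean versus row control / Benchmarks: naked versus QL9-loaded vesicles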
PKA-R2B act – PKA-R2B complex activation; P22694+P31323; PKA-R2B holoenzyme dissociation, Cy5-IP20 fluorescence polarization; R2B truncated from residue 108, S112A mutant; 0% DMSO only, 100% 113 µM cGMP; activation, % at 11.4 µM; 340,000 compounds, 0.079% hits; AID 504700;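 active means activation above a cutoff set at the mean over all compounds plus 3 SD, cut at about 18% in these data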;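 further: higher means more holoenzyme dissociation and a rise in polarization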
HKDC1 inh – inhibitors of human hexokinase HKDC1 | Q2TB90 | recombinant HKDC1, G6PDH/diaphorase resazurin coupled fluorescence | inhibition, % at 20 µM | 340,000 compounds, 0.16% hits | AID 493160;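 active means inhibition above about 35% when tested at 20 µM, limit read from the data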;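 further: plate controls were DMSO wells with enzyme for no effect and DMSO wells lacking enzyme for full effect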
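Material: recombinant HKDC1 hexokinase; Amount: HKDC1 at 5 µg/mL; Medium: Tris pH 8.0 buffer with MgCl2, Tween-20, BSA, BME; Schedule: 90 min reaction incubation at room temperature, dark; Technique: coupled resazurin fluorescence, excitation 525 nm, emission 613 nm.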
PKA-R1A activ – PKA-R1A complex activation; P00514+P68181; PKA-R1A dissociation, Cy5-IP20 fluorescence polarization; scaled: DMSO 0%, 113 µM cGMP 100%; activation, % at 11.4 µM; 340,000 compounds, 0.083% hits;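 active means percent activation above the mean of all tested compounds plus 3 SD, cut at about 19% in these data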;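 further: higher means more PKAc released from R1A so a rise in polarization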
* = called active by the depositor. The list is not random: actives were taken first. Their share in the collection is about 1.6%.

Results for c1ccc(C[n+]2csc3ccccc32)cc1 ?
PfG6PD inh: 62*; ATG4B inhibitor: 0; T cell HTS: 208; PKA-R2B act: 0; HKDC1 inh: -5; PKA-R1A activ: -4

What do the screens show for `O=C1c2cc(Br)ccc2N(Cc2ccc(Br)cc2)S(=O)(=O)C1c1cc(Cl)c(Cl)cc1[N+](=O)[O-]` (stereo not drawn)?
PfG6PD inh: -11; ATG4B inhibitor: 68*; T cell HTS: 314; PKA-R2B act: -18; HKDC1 inh: 2; PKA-R1A activ: -2

How did O=C(COc1ccccc1)Nc1cccc(-c2nc3cc4ccccc4cc3[nH]2)c1 do in these assays?
PfG6PD inh: 40; ATG4B inhibitor: -2; T cell HTS: 486; PKA-R2B act: -12; HKDC1 inh: -1; PKA-R1A activ: -11

How did O=C1S/C(=C\c2ccc(N3CCOCC3)o2)C(=O)N1Cc1ccc(F)cc1 do in these assays?
PfG6PD inh: 60*; ATG4B inhibitor: 6; T cell HTS: 938; PKA-R2B act: -15; HKDC1 inh: 15; PKA-R1A activ: -8

How did CC(=O)Sc1nc(-c2ccccc2)[nH]c1S(=O)(=O)c1ccc(C)cc1 do in these assays?
PfG6PD inh: 65*; ATG4B inhibitor: -8; T cell HTS: 160; HKDC1 inh: -3

Results for O=C(/C=C/c1ccc(Br)o1)OCc1nc2ccsc2c(=O)[nH]1 ?
PfG6PD inh: 48; ATG4B inhibitor: 15; T cell HTS: 518; PKA-R2B act: 7; HKDC1 inh: 58*; PKA-R1A activ: -3

How did CC(NC(=O)c1cccs1)C1CCCO1 (stereo not drawn) do in these assays?
PfG6PD inh: 5; ATG4B inhibitor: -3; T cell HTS: 161; PKA-R2B act: 9; HKDC1 inh: -5; PKA-R1A activ: 3

How did Cn1c(=O)c(=O)n(C)c2cc(S(=O)(=O)CCC(=O)Nc3ccccc3C(F)(F)F)ccc21 do in these assays?
PfG6PD inh: -9; PKA-R2B act: 0; PKA-R1A activ: -1

What do the screens show for `CCC(C)(C(=O)NC1CCCC1)N(Cc1cccs1)C(=O)Cc1cccs1` (stereo not drawn)?
PfG6PD inh: -5; ATG4B inhibitor: -4; T cell HTS: 35*; PKA-R2B act: 2; HKDC1 inh: -4; PKA-R1A activ: -7

Results for CC(=O)N1N=C2/C(=C/c3ccccc3)CCCC2C1c1ccccc1 (stereo not drawn) ?
PfG6PD inh: -3; ATG4B inhibitor: -4; T cell HTS: 71*; PKA-R2B act: -4; HKDC1 inh: 8; PKA-R1A activ: -14

What do the screens show for `C=CCOc1ccc(C2NC(=S)NC(c3ccccc3)=C2C(C)=O)cc1OC` (stereo not drawn)?
PfG6PD inh: -3; ATG4B inhibitor: 2; T cell HTS: 27*; PKA-R2B act: -13; HKDC1 inh: -6; PKA-R1A activ: 1

Results for CC(NC(=O)COC(=O)C1CCCCC1)c1ccccc1 (stereo not drawn) ?
PfG6PD inh: 7; ATG4B inhibitor: -12; T cell HTS: 244; PKA-R2B act: -1; HKDC1 inh: -9; PKA-R1A activ: -10

How did COc1ccc(/C=C2/CCC(CN3CCOCC3)C2=O)cc1 (stereo not drawn) do in these assays?
PfG6PD inh: 76*; ATG4B inhibitor: 7; PKA-R2B act: -5; HKDC1 inh: 15; PKA-R1A activ: 10

What do the screens show for `Nc1nc(N)c2cc(S(=O)(=O)c3ccc4ccccc4c3)ccc2n1`?
PfG6PD inh: -14; PKA-R2B act: -14; PKA-R1A activ: -4

What do the screens show for `C=CCn1c(SCC(=O)NCC2CCCO2)nnc1-c1ccncc1` (stereo not drawn)?
PfG6PD inh: -10; ATG4B inhibitor: 3; T cell HTS: 308; PKA-R2B act: -3; HKDC1 inh: -3; PKA-R1A activ: -2

Results for Cc1ccc(Nc2nnns2)cc1C ?
PfG6PD inh: 59*; ATG4B inhibitor: -4; T cell HTS: 437; PKA-R2B act: -9; HKDC1 inh: 1; PKA-R1A activ: -3

High-throughput results from PubChem.
